Laboratory results taken from ChEMBL document CHEMBL1157565, “Discovery of 1-[3-(4-bromo-2-methyl-2h-pyrazol-3-yl)-4-methoxyphenyl]-3-(2,4-difluorophenyl)urea (nelotanserin) and related 5-hydroxytryptamine2A inverse agonists for the treatment of insomnia” (J Med Chem, 2010).
The source made the active and inactive calls. The rule behind the calls is not given here.

Columns and labels:
[1] = molecular target: T1, 5-hydroxytryptamine receptor 2A (Homo sapiens, UniProt P28223); assay: Displacement of [3H]DOI from human recombinant 5HT2A receptor expressed in HEK293 cells by scintillation counting; type: cell-based; settings: in the assay text read “[125I]DOI” for “[3H]DOI”
T1 sequence (P28223 whole entry): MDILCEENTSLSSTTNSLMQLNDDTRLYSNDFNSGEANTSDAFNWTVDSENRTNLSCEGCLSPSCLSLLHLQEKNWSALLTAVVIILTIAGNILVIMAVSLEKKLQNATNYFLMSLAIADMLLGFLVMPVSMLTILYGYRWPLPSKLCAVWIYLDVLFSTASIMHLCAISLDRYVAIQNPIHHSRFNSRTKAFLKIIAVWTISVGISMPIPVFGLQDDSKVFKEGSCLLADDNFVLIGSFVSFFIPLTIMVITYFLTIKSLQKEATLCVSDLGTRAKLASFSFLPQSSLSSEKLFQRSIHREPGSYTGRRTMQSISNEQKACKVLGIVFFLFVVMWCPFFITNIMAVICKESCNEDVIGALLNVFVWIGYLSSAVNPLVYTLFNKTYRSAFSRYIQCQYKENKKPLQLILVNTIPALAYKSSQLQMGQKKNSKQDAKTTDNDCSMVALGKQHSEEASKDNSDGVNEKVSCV
Summary of the method: (§1)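 Crude membranes (5-25 μg protein) from HEK293 cells stably expressing human 5-HT2A or 5-HT2C. Radioligand [125I]DOI at 0.5 nM final; 10 μM cold DOI defines nonspecific binding. Buffer 20 mM HEPES pH 7.4, 10 mM MgCl2; 1 h at room temperature. Eight concentrations (1 pM–10 μM), each in triplicate. Vacuum filtration on GF/C, Tris wash, scintillation counting; pKi.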

[2] = molecular target: T2, 5-hydroxytryptamine receptor 2C (Homo sapiens, UniProt P28335); assay: Displacement of [3H]DOI from human recombinant 5HT2C receptor expressed in HEK293 cells by scintillation counting; type: cell-based; settings: in the assay text read “[125I]DOI” for “[3H]DOI”; summary of the method: as §1
T2 sequence (P28335 whole entry): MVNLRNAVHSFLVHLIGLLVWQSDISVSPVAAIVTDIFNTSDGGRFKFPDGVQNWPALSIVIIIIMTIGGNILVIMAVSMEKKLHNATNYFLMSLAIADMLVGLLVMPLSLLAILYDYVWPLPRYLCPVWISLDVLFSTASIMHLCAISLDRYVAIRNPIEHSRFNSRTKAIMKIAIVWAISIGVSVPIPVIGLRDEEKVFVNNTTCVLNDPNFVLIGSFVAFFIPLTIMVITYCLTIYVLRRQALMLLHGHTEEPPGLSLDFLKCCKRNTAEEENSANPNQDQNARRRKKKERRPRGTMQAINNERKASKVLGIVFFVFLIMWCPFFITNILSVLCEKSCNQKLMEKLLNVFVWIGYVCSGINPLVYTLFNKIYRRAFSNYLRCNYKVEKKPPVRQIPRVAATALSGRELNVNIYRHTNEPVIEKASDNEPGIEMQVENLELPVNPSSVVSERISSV

[3] = molecular target: T1, 5-hydroxytryptamine receptor 2A; assay: Activity at human 5HT2A receptor expressed in HEK293 cells assessed as [3H]inositol phosphate production by scintillation counting; type: functional, cell-based; settings: read-out: pIC50 (converted)
Summary of the method: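 HEK-293 cells transiently transfected with a mutated, constitutively active h5-HT2A receptor, labeled 18 h with […] [3H]myoinositol in serum- and myoinositol-free DMEM. Then 3 h at 37 °C in HBSS with LiCl (10 mM final), pargyline and compound. Lysis with ice-cold 0.1 M formic acid; total [3H]IP separated on AG1-X8 resin and counted by scintillation. Inverse-agonist pIC50.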

[4] = molecular target: T1, 5-hydroxytryptamine receptor 2A; assay: Displacement of [125I]DOI from human recombinant 5HT2A receptor expressed in HEK293 cells by scintillation counting
[5] = molecular target: T2, 5-hydroxytryptamine receptor 2C; assay: Displacement of [125I]DOI from human recombinant 5HT2C receptor expressed in HEK293 cells by scintillation counting
[6] = Cmax in Wistar rat at 1.4 mg/kg, po; type: ADME, organism-based; design: dose 1.4 mg/kg, route oral; settings: in vivo
Summary of the method: (§2)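 Male Wistar rats, fasted overnight, single oral dose in 80% Tween-80/20% water. Jugular vein blood sampled serially over 24 h ([…]); sodium-heparin plasma stored at -70 °C, quantified by HPLC/MS/MS (LLOQ 1 ng/mL, ULOQ 2000 ng/mL). n = 2-3 animals; noncompartmental analysis; values as mean ± SD.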

[7] = system: Rattus norvegicus; assay: Effect on behavioral activity in Wistar rat assessed as increase in non-rapid eye movement bout length at 1.4 mg/kg, po after 1 hrs; type: functional, organism-based; design: dose 1.4 mg/kg
Summary of the method: (§3)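 Male Wistar rats (300 ± 25 g) implanted for continuous EEG/EMG recording, 1 week recovery. Repeated-measures design: each rat received each treatment, including 80% Tween-80 vehicle, in random order by oral gavage. Non-REM sleep parameters scored hourly after dosing; at least five rats per compound.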

[8] = Half life in Wistar rat at 1.4 mg/kg, po; type: ADME, organism-based; design: dose 1.4 mg/kg, route oral; settings: in vivo; summary of the method: as §2
[9] = system: Rattus norvegicus; assay: Effect on behavioral activity in po dosed Sprague-Dawley rat assessed as reversal of DOI-induced inhibition of rearing behavior; type: functional
Summary of the method: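 Adult male Sprague-Dawley rats dosed orally with compound 45 min before DOI (0.3 mg/kg), which lowers rearing. Fifteen minutes later, rearing recorded in photocell-monitored locomotor activity cages. A dose-response curve for reversal of DOI-induced rearing decrease yields an ED50.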

[10] = system: Rattus norvegicus; assay: Effect on behavioral activity in Wistar rat assessed as decrease in number of non-rapid eye movement bouts at 1.4 mg/kg, po after 2 hrs; type: functional, organism-based; design: dose 1.4 mg/kg; summary of the method: as §3
[11] = Tmax in Wistar rat at 1.4 mg/kg, po; type: ADME, organism-based; design: dose 1.4 mg/kg, route oral; settings: in vivo; summary of the method: as §2
[12] = AUC (0 to infinity) in Wistar rat at 1.4 mg/kg, po; type: ADME, organism-based; design: time infinity, dose 1.4 mg/kg, route oral; settings: plasma; summary of the method: as §2
[13] = molecular target: 5-hydroxytryptamine receptor 2A (Rattus norvegicus, UniProt P14842); assay: Displacement of [125I]DOI from rat recombinant 5HT2A receptor by scintillation counting
Sequence of 5-hydroxytryptamine receptor 2A (Rattus norvegicus, UniProt P14842) (P14842 whole entry): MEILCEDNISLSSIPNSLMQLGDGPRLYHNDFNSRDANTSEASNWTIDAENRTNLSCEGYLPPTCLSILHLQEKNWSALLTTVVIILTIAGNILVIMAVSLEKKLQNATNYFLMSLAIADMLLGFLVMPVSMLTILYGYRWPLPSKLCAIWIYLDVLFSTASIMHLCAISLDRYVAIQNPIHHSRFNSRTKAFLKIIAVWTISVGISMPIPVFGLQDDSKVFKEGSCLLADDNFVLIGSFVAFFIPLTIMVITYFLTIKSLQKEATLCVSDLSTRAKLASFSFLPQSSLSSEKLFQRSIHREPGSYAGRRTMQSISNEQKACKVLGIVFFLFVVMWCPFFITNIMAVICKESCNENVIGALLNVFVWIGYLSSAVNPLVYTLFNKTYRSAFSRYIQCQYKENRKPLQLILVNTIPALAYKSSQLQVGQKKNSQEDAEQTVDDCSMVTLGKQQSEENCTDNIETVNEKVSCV

[14] = system: Rattus norvegicus; assay: Effect on behavioral activity in Wistar rat assessed as increase in non-rapid eye movement delta power at 1.4 mg/kg, po after 4 hrs; type: functional, organism-based; design: dose 1.4 mg/kg; summary of the method: as §3
[15] = system: Rattus norvegicus; assay: Effect on behavioral activity in Wistar rat assessed as increase in non-rapid eye movement delta power at 1.4 mg/kg, po after 1 hr; type: functional, organism-based; design: dose 1.4 mg/kg; summary of the method: as §3
[16] = system: Rattus norvegicus; assay: Effect on behavioral activity in Wistar rat assessed as increase in non-rapid eye movement delta power at 1.4 mg/kg, po after 2 hrs; type: functional, organism-based; design: dose 1.4 mg/kg; summary of the method: as §3

Row | SMILES | Ki [1] [nM] | Ki [2] [nM] | IC50 [3] [nM] | Ki [4] [nM] | Ki [5] [nM] | also measured
1 | CCOc1ccc(NC(=O)Nc2ccc(Cl)cc2)cc1-c1c(Br)cnn1C | 0.251 | 2 |  |  |  | 
2 | Cn1ncc(Br)c1-c1cc(NC(=O)Nc2ccc(Cl)cc2)ccc1OCCc1ccccc1 |  | 794 | 50.1 | 6.31 |  | 
3 | Cn1ncc(Br)c1-c1cc(NC(=O)Nc2ccc(Cl)cc2)ccc1O |  | 50.1 |  | 0.398 |  | 
4 | COc1ccc(NC(=O)Nc2ccc(F)cc2)cc1-c1c(Br)cnn1C(C)C | 0.251 |  | 1 |  | 3.98 | 
5 | COc1ccc(NC(=O)Nc2ccc(Cl)cc2)cc1-c1c(Br)cnn1C(C)C | 0.501 | 2.51 | 1.26 |  |  | 
6 | COc1ccc(NC(=O)Nc2cc(C(F)(F)F)cc(C(F)(F)F)c2)cc1-c1c(Cl)cnn1C | 1 |  | 3.98 |  | 63.1 | 
7 | COc1ccc(NC(=O)Nc2cc(C(F)(F)F)cc(C(F)(F)F)c2)cc1-c1c(Br)cnn1C |  |  | 2 | 0.398 | 31.6 | 

Now from value to molecule, other results behind:

Row | Ki [1] [nM] | Ki [2] [nM] | IC50 [3] [nM] | Ki [4] [nM] | Ki [5] [nM] | SMILES | also measured
8 | 1 |  |  |  | 398 | COc1ccc(NC(=O)Nc2ccccc2F)cc1-c1c(Br)cnn1C | 
9 | 1.26 |  | 2.51 |  | 398 | COc1ccc(NC(=O)Nc2ccc(F)c(F)c2)cc1-c1c(F)cnn1C | 
10 | 0.501 |  | 6.31 |  | 63.1 | COc1ccc(NC(=O)Nc2cccc(C#N)c2)cc1-c1c(Br)cnn1C | 
11 | 2.51 | 251 | 3.98 |  |  | COc1ccc(NC(=O)Nc2cccc(C(C)=O)c2)cc1-c1c(Br)cnn1C | 
12 |  | 158 | 0.631 | 0.631 |  | COc1ccc(NC(=O)Nc2ccc(F)cc2F)cc1-c1c(Br)cnn1C [NELOTANSERIN] | Cmax [6]: 44 ng/mL; Activity [7]: Active; half-life [8]: 3 h; ED50 [9]: 0.7 mg/kg; Activity [10]: Active; Tmax [11]: 3 h; AUC(0-inf) [12]: 298 ng·h/mL; Ki [13]: 5.01 nM; Activity [14]: Active
13 | 0.251 | 25.1 | 0.501 |  |  | COc1ccc(NC(=O)Nc2ccc(F)c(F)c2)cc1-c1c(Cl)cnn1C | 
14 |  | 15.8 | 1.26 | 0.316 |  | COc1ccc(NC(=O)Nc2cc(F)cc(F)c2)cc1-c1c(Br)cnn1C | 
15 | 0.251 |  | 0.251 |  | 31.6 | COc1ccc(NC(=O)Nc2ccc(F)cc2)cc1-c1c(Br)cnn1C | Cmax [6]: 85 ng/mL; Activity [15]: Active; half-life [8]: 2 h; ED50 [9]: 0.7 mg/kg; Activity [10]: Active; Activity [16]: Active; Tmax [11]: 4 h; AUC(0-inf) [12]: 507 ng·h/mL
16 | 0.501 | 126 | 2.51 |  |  | COc1ccc(NC(=O)Nc2ccc(Cl)cc2C(F)(F)F)cc1-c1c(Br)cnn1C | 
17 | 0.794 | 15.8 | 15.8 |  |  | Cn1ncc(Br)c1-c1cc(NC(=O)Nc2ccc(Cl)cc2)ccc1OC(F)(F)F | 
18 |  | 25.1 | 2.51 | 0.316 |  | COc1ccc(NC(=O)Nc2ccc(C(C)C)cc2)cc1-c1c(Br)cnn1C | 
